Data reported in ChEMBL document CHEMBL2331250, “Synthesis of an MIF-1 analogue containing enantiopure (S)-α-trifluoromethyl-proline and biological evaluation on nociception” (Eur J Med Chem, 2013).
Activity calls are given as the source filed them. Residues, ends and D or L forms follow the SMILES beside them.

How the values were obtained:
Assay type in all cases: functional, organism-based
[1] = test system: Rattus norvegicus; assay: Analgesic activity in Wistar rats assessed as increase in latency of response to pain at 1 mg/kg, ip treated 20 mins after 1 mg/kg, ip NO donor, L-arginine challenge measured after 15 to 45 mins by hot plate test
How it was run: (§1)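 Male Wistar rats (180–200 g), 12 h light/dark cycle, food and water ad libitum, tested 09.00–12.00, five rats per group. Peptide given i.p. in sterile 0.9% saline. Pretreatment agents (naloxone or L-Arg at 1 mg/kg, L-NAME at 10 mg/kg, i.p.) were given 20 min before the peptide. Readings began 15 min after peptide injection. Hot plate at 55 ± 0.5 °C; latency measured to first paw licking or jump; 30 s cut-off. Mean ± S.E.M., ANOVA, P < 0.05.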

[2] = test system: Rattus norvegicus; assay: Analgesic activity in Wistar rats assessed as increase in latency of response to pain at 1 mg/kg, ip treated 20 mins after 10 mg/kg, ip NOS inhibitor, L-NAME challenge measured after 15 to 45 mins by hot plate test; how it was run: as §1
[3] = test system: Rattus norvegicus; assay: Analgesic activity in Wistar rats assessed as increase in mechanical nociceptive threshold at 1 mg/kg, ip treated 20 mins after 1 mg/kg, ip NO donor, L-arginine challenge measured after 15 to 45 mins by paw pressure test
How it was run: (§2)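 Male Wistar rats (180–200 g), five per group, tested 09.00–12.00. Peptide given i.p. in sterile 0.9% saline. Pretreatment agents (naloxone or L-Arg at 1 mg/kg, L-NAME at 10 mg/kg, i.p.) were given 20 min before the peptide. Readings began 15 min after peptide injection. Randall-Selitto analgesimeter applied pressure to the hind paw; threshold was the pressure (g) eliciting squeak or struggle; 500 g cut-off. Mean ± S.E.M., ANOVA.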

[4] = test system: Rattus norvegicus; assay: Analgesic activity in Wistar rats assessed as increase in mechanical nociceptive threshold at 1 mg/kg, ip treated 20 mins after 10 mg/kg, ip NOS inhibitor, L-NAME challenge measured after 15 to 45 mins by paw pressure test; how it was run: as §2
[5] = test system: Rattus norvegicus; assay: Analgesic activity in Wistar rats assessed as increase in latency of response to pain at 1 mg/kg, ip treated 20 mins after 1 mg/kg, ip […] opiate receptor antagonist, naloxone challenge measured after 15 to 30 mins by hot plate test; how it was run: as §1
[6] = test system: Rattus norvegicus; assay: Analgesic activity in Wistar rats assessed as increase in mechanical nociceptive threshold at 1 mg/kg, ip treated 20 mins after 1 mg/kg, ip […] opiate receptor antagonist, naloxone challenge measured after 15 to 30 mins by paw pressure test; how it was run: as §2
[7] = test system: Rattus norvegicus; assay: Analgesic activity in Wistar rats assessed as increase in latency of response to pain at 1 mg/kg, ip measured after 15 mins by hot plate test; parameters: dose 1 mg/kg; how it was run: as §1
[8] = test system: Rattus norvegicus; assay: Analgesic activity in Wistar rats assessed as increase in mechanical nociceptive threshold at 1 mg/kg, ip measured after 15 mins by paw pressure test; parameters: dose 1 mg/kg; how it was run: as §2
[9] = test system: Rattus norvegicus; assay: Analgesic activity in Wistar rats assessed as increase in latency of response to pain at 1 mg/kg, ip measured after 15 to 45 mins by hot plate test; parameters: dose 1 mg/kg; how it was run: as §1
[10] = test system: Rattus norvegicus; assay: Analgesic activity in Wistar rats assessed as increase in mechanical nociceptive threshold at 1 mg/kg, ip measured after 15 to 30 mins by paw pressure test; parameters: dose 1 mg/kg; how it was run: as §2

Compound	Activity [1]	Activity [2]	Activity [3]	Activity [4]	Activity [5]	Activity [6]	Activity [7]	Activity [8]	Activity [9]	Activity [10]
CC(C)C[C@H](NC(=O)[C@@H]1CCCN1)C(=O)NCC(N)=O (H-Pro-Leu-Gly-NH2)	inactive	inactive	inactive	inactive	inactive	inactive	Active	inactive		
CC(C)C[C@H](NC(=O)[C@]1(C(F)(F)F)CCCN1)C(=O)NCC(N)=O	inactive	inactive	inactive	inactive	inactive	inactive			inactive	Active
